Tests used:
[1] = Cytotoxicity against human 518A2 cells after 96 hrs by SRB assay; assay type: functional, cell-based
In short: (§1)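 Photometric sulforhodamine B read-out of antiproliferative effect after 96 h of continuous treatment; EC₅₀ values in µM, averaged from three independent experiments each run in triplicate; the assay cut-off is EC₅₀ > 30 µM. Human tumour lines are tested alongside nonmalignant mouse NIH 3T3 fibroblasts.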

A2780 = assay: Cytotoxicity against human A2780 cells after 96 hrs by SRB assay; assay type: functional, cell-based; in short: as §1
A549 = assay: Cytotoxicity against human A549 cells after 96 hrs by SRB assay; assay type: functional, cell-based; in short: as §1
MCF7 = assay: Cytotoxicity against human MCF7 cells after 96 hrs by SRB assay; assay type: functional, cell-based; in short: as §1
[2] = Cytotoxicity against mouse NIH/3T3 cells after 96 hrs by SRB assay; assay type: cell-based, NIH3T3; in short: as §1
HT-29 = assay: Cytotoxicity against human HT-29 cells after 96 hrs by SRB assay; assay type: functional, cell-based; conditions: HT-29, 96 h; in short: as §1
HeLa = assay: Cytotoxicity against human HeLa cells after 96 hrs by SRB assay; assay type: functional, cell-based; in short: as §1
[3] = Homo sapiens, 518A2, 96 h, read-out: EC50
[4] = Homo sapiens, A2780, 96 h, read-out: EC50
[5] = Homo sapiens, A549, 96 h, read-out: EC50
[6] = Homo sapiens, MCF7, 96 h, read-out: EC50
[7] = Mus musculus, NIH3T3, 96 h, read-out: EC50

| Compound | EC50 [1, 3] [µM] | EC50 (A2780; [4]) [µM] | EC50 (A549; [5]) [µM] | EC50 (MCF7; [6]) [µM] | EC50 [2, 7] [µM] | EC50 (HT-29) [µM] | EC50 (HeLa) [µM] | EC50 ([1]; 518a2) | EC50 (A2780; a2780) | EC50 (A549; a549) | EC50 (MCF7; mcf7) | EC50 ([2]; nih3t3) |
| --- | --- | --- | --- | --- | --- | --- | --- | --- | --- | --- | --- | --- |
| C=C(C)[C@@H]1CC[C@]2(C(N)=O)CC[C@]3(C)[C@H](CC[C@@H]4[C@@]5(C)CCC(=O)C(C)(C)[C@@H]5CC[C@]43C)[C@@H]12 | 21.5 | 15.6 | 14.7 | 10.3 | 17.7 | 17.9 | 22.9 | – | – | – | – | – |
| C=C(C)[C@@H]1CC[C@]2(COC(=O)NCC)CC[C@]3(C)[C@H](CC[C@@H]4[C@@]5(C)CC[C@H](OC(=O)NCC)C(C)(C)[C@@H]5CC[C@]43C)[C@@H]12 [BIS(ETHYLCARBAMATE)BETULIN] | 12.6 | 5.8 | 10.7 | 23.3 | > 30 | 8.3 | 17.8 | – | – | – | – | – |
| C=C(C)[C@@H]1CC[C@]2(COC(=O)Nc3ccccc3)CC[C@]3(C)[C@H](CC[C@@H]4[C@@]5(C)CCC(=O)C(C)(C)[C@@H]5CC[C@]43C)[C@@H]12 | > 30 | > 30 | > 30 | > 30 | > 30 | > 30 | > 30 | – | – | – | – | – |
| C=C(C)[C@@H]1CC[C@]2(COC(=O)NCC)CC[C@]3(C)[C@H](CC[C@@H]4[C@@]5(C)CC[C@H](O)C(C)(C)[C@@H]5CC[C@]43C)[C@@H]12 | 12.5 | 4.6 | 12 | 12.1 | 8.8 | > 30 | > 30 | – | – | – | – | – |
| C=C(C)[C@@H]1CC[C@]2(COC(=O)NCCCC)CC[C@]3(C)[C@H](CC[C@@H]4[C@@]5(C)CC[C@H](OC(C)=O)C(C)(C)[C@@H]5CC[C@]43C)[C@@H]12 | > 30 | > 30 | > 30 | > 30 | > 30 | > 30 | > 30 | – | – | – | – | – |
| C=C(C)[C@@H]1CC[C@]2(COC(=O)NCCC)CC[C@]3(C)[C@H](CC[C@@H]4[C@@]5(C)CC[C@H](OC(C)=O)C(C)(C)[C@@H]5CC[C@]43C)[C@@H]12 | > 30 | > 30 | > 30 | > 30 | > 30 | > 30 | > 30 | – | – | – | – | – |
| C=C(C)[C@@H]1CC[C@]2(COC(=O)NCC)CC[C@]3(C)[C@H](CC[C@@H]4[C@@]5(C)CCC(=O)C(C)(C)[C@@H]5CC[C@]43C)[C@@H]12 | 16.6 | 8.3 | 20.3 | 19.7 | 4.6 | 11.5 | 13.4 | – | – | – | – | – |
| C=C(C)[C@@H]1CC[C@]2(COC(=O)NCCCCCC)CC[C@]3(C)[C@H](CC[C@@H]4[C@@]5(C)CC[C@H](OC(C)=O)C(C)(C)[C@@H]5CC[C@]43C)[C@@H]12 | > 30 | > 30 | > 30 | > 30 | > 30 | > 30 | > 30 | – | – | – | – | – |
| C=C(C)[C@@H]1CC[C@]2(COC(=O)NCCCCCC)CC[C@]3(C)[C@H](CC[C@@H]4[C@@]5(C)CC[C@H](OC(=O)NCCCCCC)C(C)(C)[C@@H]5CC[C@]43C)[C@@H]12 | > 30 | > 30 | > 30 | > 30 | > 30 | > 30 | > 30 | – | – | – | – | – |
| C=C(C)[C@@H]1CC[C@]2(COC(=O)NCCCC)CC[C@]3(C)[C@H](CC[C@@H]4[C@@]5(C)CC[C@H](O)C(C)(C)[C@@H]5CC[C@]43C)[C@@H]12 | 8 | 7 | 8.6 | 12.5 | 5.7 | 7.5 | 10.1 | – | – | – | – | – |
| C=C(C)[C@@H]1CC[C@]2(COC(=O)NCCC)CC[C@]3(C)[C@H](CC[C@@H]4[C@@]5(C)CC[C@H](O)C(C)(C)[C@@H]5CC[C@]43C)[C@@H]12 | 15.9 | 10.6 | 14.2 | 15.5 | 7.3 | 16.3 | 9.4 | – | – | – | – | – |
| C=C(C)[C@@H]1CC[C@]2(COC(=O)Nc3ccccc3)CC[C@]3(C)[C@H](CC[C@@H]4[C@@]5(C)CC[C@H](OC(C)=O)C(C)(C)[C@@H]5CC[C@]43C)[C@@H]12 | > 30 | > 30 | > 30 | > 30 | > 30 | > 30 | > 30 | – | – | – | – | – |
| C=C(C)[C@@H]1CC[C@]2(COC(=O)NCCCCCC)CC[C@]3(C)[C@H](CC[C@@H]4[C@@]5(C)CC[C@H](O)C(C)(C)[C@@H]5CC[C@]43C)[C@@H]12 | 5.5 | 7.7 | 12.7 | > 30 | > 30 | > 30 | 7.4 | – | – | – | – | – |
| C=C(C)[C@@H]1CC[C@]2(C(N)=O)CC[C@]3(C)[C@H](CC[C@@H]4[C@@]5(C)CC[C@H](OC(C)=O)C(C)(C)[C@@H]5CC[C@]43C)[C@@H]12 | 13.4 | 5.7 | 12.4 | 11.1 | 20 | 11.5 | 12 | – | – | – | – | – |
| C=C(C)[C@@H]1CC[C@]2(COC(=O)Nc3ccccc3)CC[C@]3(C)[C@H](CC[C@@H]4[C@@]5(C)CC[C@H](O)C(C)(C)[C@@H]5CC[C@]43C)[C@@H]12 | 23.9 | 7.2 | > 30 | 24.6 | 14.3 | 16.3 | 11.5 | – | – | – | – | – |
| C=C(C)[C@@H]1CC[C@]2(COC(=O)NCCC)CC[C@]3(C)[C@H](CC[C@@H]4[C@@]5(C)CC[C@H](OC(=O)NCCC)C(C)(C)[C@@H]5CC[C@]43C)[C@@H]12 | > 30 | 19.4 | > 30 | > 30 | > 30 | > 30 | > 30 | – | – | – | – | – |
| C=C(C)[C@@H]1CC[C@]2(COC(C)=O)CC[C@]3(C)[C@H](CC[C@@H]4[C@@]5(C)CC[C@H](OC(C)=O)C(C)(C)[C@@H]5CC[C@]43C)[C@@H]12 [BETULIN DIACETATE] | > 30 | > 30 | > 30 | > 30 | > 30 | – | – | – | – | – | – | – |
| C=C(C)[C@@H]1CC[C@]2(C(=O)NCc3ccccc3)CC[C@]3(C)[C@H](CC[C@@H]4[C@@]5(C)CCC(=O)C(C)(C)[C@@H]5CC[C@]43C)[C@@H]12 | > 30 | 7.4 | > 30 | > 30 | > 30 | > 30 | > 30 | – | – | – | – | – |
| C=C(C)[C@@H]1CC[C@]2(C(=O)NOC)CC[C@]3(C)[C@H](CC[C@@H]4[C@@]5(C)CC[C@H](O)C(C)(C)[C@@H]5CC[C@]43C)[C@@H]12 | 5.8 | 12.3 | 6.9 | 21.9 | 15.2 | – | – | – | – | – | – | – |
| C=C(C)[C@@H]1CC[C@]2(C(=O)N(C)OC)CC[C@]3(C)[C@H](CC[C@@H]4[C@@]5(C)CCC(=O)C(C)(C)[C@@H]5CC[C@]43C)[C@@H]12 | > 30 | 20.7 | 14.5 | 18.7 | 26.7 | – | – | – | – | – | – | – |
| C=C(C)[C@@H]1CC[C@]2(COC(=O)NCCCC)CC[C@]3(C)[C@H](CC[C@@H]4[C@@]5(C)CC[C@H](OC(=O)NCCCC)C(C)(C)[C@@H]5CC[C@]43C)[C@@H]12 | > 30 | > 30 | > 30 | > 30 | > 30 | > 30 | > 30 | – | – | – | – | – |
| C=C(C)[C@@H]1CC[C@]2(COC(=O)NCC)CC[C@]3(C)[C@H](CC[C@@H]4[C@@]5(C)CC[C@H](OC(C)=O)C(C)(C)[C@@H]5CC[C@]43C)[C@@H]12 | 10.2 | 11.1 | 14.1 | 20.4 | > 30 | > 30 | 17 | – | – | – | – | – |
| C=C(C)[C@@H]1CC[C@]2(C(=O)N(C)O)CC[C@]3(C)[C@H](CC[C@@H]4[C@@]5(C)CC[C@H](O)C(C)(C)[C@@H]5CC[C@]43C)[C@@H]12 | – | – | – | – | – | – | – | ND(Insoluble) | ND(Insoluble) | ND(Insoluble) | ND(Insoluble) | ND(Insoluble) |
| C=C(C)[C@@H]1CC[C@]2(C(=O)N(C)OC)CC[C@]3(C)[C@H](CC[C@@H]4[C@@]5(C)CC[C@H](O)C(C)(C)[C@@H]5CC[C@]43C)[C@@H]12 | 7.3 | 7.6 | 19 | 10.2 | 7.7 | – | – | – | – | – | – | – |
| C=C(C)[C@@H]1CC[C@]2(C(=O)NOC)CC[C@]3(C)[C@H](CC[C@@H]4[C@@]5(C)CC[C@H](OC(C)=O)C(C)(C)[C@@H]5CC[C@]43C)[C@@H]12 | 8 | 8.9 | 11.7 | 13.5 | 9.5 | – | – | – | – | – | – | – |
| C=C(C)[C@@H]1CC[C@]2(C(=O)O)CC[C@]3(C)[C@H](CC[C@@H]4[C@@]5(C)CC[C@H](OC(C)=O)C(C)(C)[C@@H]5CC[C@]43C)[C@@H]12 | 4.5 | 18.3 | 6.2 | 11 | > 30 | – | – | – | – | – | – | – |
| C=C(C)[C@@H]1CC[C@]2(C(=O)NCc3ccccc3)CC[C@]3(C)[C@H](CC[C@@H]4[C@@]5(C)CC[C@H](O)C(C)(C)[C@@H]5CC[C@]43C)[C@@H]12 | > 30 | 11.8 | > 30 | 18 | 11.1 | – | > 30 | – | – | – | – | – |
